# In ChEMBL document CHEMBL4390662, “Design, synthesis and biological evaluation of novel α-acyloxy carboxamides via Passerini reaction as caspase 3/7 activators” (Eur J Med Chem, 2019):
# Calls of active or inactive are those of the source. The calls are words filed in the database; no cut-off is given here.
# Experiments:
# [1] = Selectivity index, ratio of IC50 for human WI38 cells to IC50 for human HepG2 cells; assay type: toxicity; settings: WI38 cells versus HepG2 cells, read-out: Ratio IC50
# Outline: (§1)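 SI calculated as IC50 on normal Wi-38 fibroblasts divided by IC50 on the cancer cell line. Both came from 72 h MTT assays.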
# Staphylococcus aureus [2] = test: Antimicrobial activity against Staphylococcus aureus ATCC 25923 incubated for 24 hrs by microdilution assay; assay type: functional
# Outline: (§2)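 Two-fold serial dilutions of test solutions made in Mueller Hinton broth and inoculated. Incubated at 37°C for 24 h. MIC taken as the lowest concentration with no growth. Ciprofloxacin is the antibacterial reference, fluconazole the antifungal one, and DMSO the blank.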
# WI-38 = test: Cytotoxicity against human WI38 cells assessed as cell growth inhibition incubated for 72 hrs by MTT assay; assay type: cell-based; settings: for IC50: Homo sapiens, WI-38, 72 h; for EC100: human, wi-38, 72 h
# Outline: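 Wi-38 fibroblasts grown in DMEM with 10% FBS and seeded at 5×10^3 per well. Attachment 24 h, then serial concentrations for 72 h at 37°C, 5% CO2. MTT stock (5 mg/mL) added for 3 h at 37°C, DMSO solubilization, absorbance at 570 nm. IC50 estimated.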
# Staphylococcus aureus [3] = test: Antimicrobial activity against Staphylococcus aureus ATCC 25923 incubated for 24 hrs by agar well diffusion assay; assay type: functional
# Outline: (§3)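 Nutrient agar spread with 100 µL inoculum: bacteria at 1×10^8 CFU/mL, fungi at 1×10^6 CFU/mL. 10 mm wells loaded with 100 µL of compound in DMSO (final 1 mg/mL). Bacteria incubated 24 h at 37 °C, fungi 48 h at 28 °C. Inhibition zones measured in mm. Ciprofloxacin and fluconazole standards at 1 mg/mL, DMSO negative control.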
# Pseudomonas aeruginosa = test: Antimicrobial activity against Pseudomonas aeruginosa ATCC 27853 incubated for 24 hrs by agar well diffusion assay; assay type: functional; outline: as §3
# Escherichia coli [4] = test: Antimicrobial activity against Escherichia coli ATCC 25922 incubated for 24 hrs by agar well diffusion assay; assay type: functional; outline: as §3
# Escherichia coli [5] = test: Antimicrobial activity against Escherichia coli ATCC 25922 incubated for 24 hrs by microdilution assay; assay type: functional; settings: ATCC 25922, 24 h; outline: as §2
# Candida albicans [6] = test: Antimicrobial activity against Candida albicans ATCC 90028 incubated for 24 hrs by microdilution assay; assay type: functional; outline: as §2
# NFS-60 [7] = test: Cytotoxicity against mouse NFS60 cells assessed as cell growth inhibition incubated for 72 hrs by MTT assay; assay type: functional, cell-based; settings: NFS-60, 72 h
# Outline: (§4)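 Cells grown in RPMI-1640 with 10% FBS and seeded at 5×10^3 per well. After 24 h, serial concentrations given for 72 h at 37°C, 5% CO2. Then 5 mg/mL MTT stock added for 3 h, formazan dissolved in DMSO, A570 read. IC50 calculated from the curves.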
# [8] = Selectivity index, ratio of IC50 for human WI38 cells to IC50 for human MCF7 cells; assay type: toxicity; settings: WI38 cells versus MCF7 cells, read-out: Ratio IC50; outline: as §1
# Enterococcus faecalis = test: Antimicrobial activity against Enterococcus faecalis ATCC 29212 incubated for 24 hrs by agar well diffusion assay; assay type: functional; outline: as §3
# MCF7 [9] = test: Cytotoxicity against human MCF7 cells assessed as cell growth inhibition incubated for 72 hrs by MTT assay; assay type: functional, cell-based; settings: MCF7, 72 h; outline: as §4
# [10] = Selectivity index, ratio of IC50 for human WI38 cells to IC50 for mouse NFS60 cells; outline: as §1
# Candida albicans [11] = test: Antimicrobial activity against Candida albicans ATCC 90028 incubated for 48 hrs by agar well diffusion assay; assay type: functional; outline: as §3
# HepG2 [12] = test: Cytotoxicity against human HepG2 cells assessed as cell growth inhibition incubated for 72 hrs by MTT assay; assay type: functional, cell-based; settings: HepG2, 72 h; outline: as §4
# NFS-60 [13] = test: Induction of apoptosis in mouse NFS60 cells assessed as viable cells level at IC50 incubated for 72 hrs by annexin V/propidium iodide staining based flow cytometry (reference value: 99.52%); assay type: functional
# NFS-60 [14] = test: Induction of apoptosis in mouse NFS60 cells assessed as caspase 3/7 activity using DEVD aminoluciferin as substrate at IC50 after 24 hrs […] relative to control; assay type: functional
# Outline: (§5)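 Caspase 3/7 activation measured with Caspase-Glo 3/7 kit using a luminogenic caspase-cleavable substrate. […] Reported as percent activation, mean ± SEM.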
# MCF7 [15] = test: Induction of apoptosis in human MCF7 cells assessed as early apoptotic cells level at IC50 incubated for 72 hrs by annexin V/propidium iodide staining based flow cytometry (reference value: 0.01%); assay type: functional
# HepG2 [16] = test: Induction of apoptosis in human HepG2 cells assessed as late apoptotic cells at IC50 incubated for 72 hrs by annexin V/propidium iodide staining based flow cytometry (reference value: 0.1 +/- 0.001%); assay type: functional
# HepG2 [17] = test: Induction of apoptosis in human HepG2 cells assessed as viable cells level at IC50 incubated for 72 hrs by annexin V/propidium iodide staining based flow cytometry (reference value: 98.97%); assay type: functional
# HepG2 [18] = test: Induction of apoptosis in human HepG2 cells assessed as necrotic cells level at IC50 incubated for 72 hrs by annexin V/propidium iodide staining based flow cytometry (reference value: 0.87%); assay type: functional
# MCF7 [19] = test: Induction of apoptosis in human MCF7 cells assessed as late apoptotic cells level at IC50 incubated for 72 hrs by annexin V/propidium iodide staining based flow cytometry (reference value: 0.01%); assay type: functional
# HepG2 [20] = test: Induction of apoptosis in human HepG2 cells assessed as late apoptotic cells level at IC50 incubated for 72 hrs by annexin V/propidium iodide staining based flow cytometry (reference value: 0.1%); assay type: functional
# NFS-60 [21] = test: Induction of apoptosis in mouse NFS60 cells assessed as late apoptotic cells at IC50 incubated for 72 hrs by annexin V/propidium iodide staining based flow cytometry (reference value: 0.015 +/- 0.01%)
# MCF7 [22] = test: Induction of apoptosis in human MCF7 cells assessed as total apoptotic cells at IC50 incubated for 72 hrs by annexin V/propidium iodide staining based flow cytometry (reference value: 0.48 +/- 0.01%); assay type: functional
# MCF7 [23] = test: Induction of apoptosis in human MCF7 cells assessed as late apoptotic cells at IC50 incubated for 72 hrs by annexin V/propidium iodide staining based flow cytometry (reference value: 0.01 +/- 0.001%); assay type: functional
# HepG2 [24] = test: Induction of apoptosis in human HepG2 cells assessed as caspase 3/7 activity using DEVD aminoluciferin as substrate at IC50 after 24 hrs by fluorescence assay relative to control; assay type: functional; outline: as §5
# MCF7 [25] = test: Induction of apoptosis in human MCF7 cells assessed as viable cells level at IC50 incubated for 72 hrs by annexin V/propidium iodide staining based flow cytometry (reference value: 99.5%); assay type: functional
# MCF7 [26] = test: Induction of apoptosis in human MCF7 cells assessed as necrotic cells level at IC50 incubated for 72 hrs by annexin V/propidium iodide staining based flow cytometry (reference value: 0.48%); assay type: functional
# HepG2 [27] = test: Induction of apoptosis in human HepG2 cells assessed as total apoptotic cells at IC50 incubated for 72 hrs by annexin V/propidium iodide staining based flow cytometry (reference value: 0.169 +/- 0.02%); assay type: functional
# NFS-60 [28] = test: Induction of apoptosis in mouse NFS60 cells assessed as early apoptotic cells level at IC50 incubated for 72 hrs by annexin V/propidium iodide staining based flow cytometry (reference value: 0.46%); assay type: functional
# NFS-60 [29] = test: Induction of apoptosis in mouse NFS60 cells assessed as total apoptotic cells at IC50 incubated for 72 hrs by annexin V/propidium iodide staining based flow cytometry (reference value: 0.495 +/- 0.01%); assay type: functional
# MCF7 [30] = test: Induction of apoptosis in human MCF7 cells assessed as early apoptotic cells at IC50 incubated for 72 hrs by annexin V/propidium iodide staining based flow cytometry (reference value: 0.47 +/- 0.01%); assay type: functional
# NFS-60 [31] = test: Induction of apoptosis in mouse NFS60 cells assessed as necrotic cells level at IC50 incubated for 72 hrs by annexin V/propidium iodide staining based flow cytometry (reference value: 0.01%); assay type: functional
# NFS-60 [32] = test: Induction of apoptosis in mouse NFS60 cells assessed as early apoptotic cells at IC50 incubated for 72 hrs by annexin V/propidium iodide staining based flow cytometry (reference value: 0.02 +/- 0.01%); assay type: functional
# NFS-60 [33] = test: Induction of apoptosis in mouse NFS60 cells assessed as late apoptotic cells level at IC50 incubated for 72 hrs by annexin V/propidium iodide staining based flow cytometry (reference value: 0.01%); assay type: functional
# HepG2 [34] = test: Induction of apoptosis in human HepG2 cells assessed as early apoptotic cells at IC50 incubated for 72 hrs by annexin V/propidium iodide staining based flow cytometry (reference value: 0.78 +/- 0.09%); assay type: functional
# HepG2 [35] = test: Induction of apoptosis in human HepG2 cells assessed as early apoptotic cells level at IC50 incubated for 72 hrs by annexin V/propidium iodide staining based flow cytometry (reference value: 0.05%); assay type: functional
# MCF7 [36] = test: Induction of apoptosis in human MCF7 cells assessed as caspase 3/7 activity using DEVD aminoluciferin as substrate at IC50 after 24 hrs […] relative to control; assay type: functional; outline: as §5
structure (smiles),measurement,setting,value
O=C(OC1(C(=O)Nc2ccc([N+](=O)[O-])cc2)CCCCC1)c1ccccc1[N+](=O)[O-],selectivity ratio,[1],0.786
same,MIC,Staphylococcus aureus [2],inactive
same,IC50,WI-38,34.6 nM
same,EC100,WI-38,0.0067 µM
same,diameter of the inhibition zone (DIZ),Staphylococcus aureus [3],inactive
same,diameter of the inhibition zone (DIZ),Pseudomonas aeruginosa,14 mm
same,diameter of the inhibition zone (DIZ),Escherichia coli [4],12 mm
same,MIC,Escherichia coli [5],2480 µM
same,MIC,Candida albicans [6],inactive
same,IC50,NFS-60 [7],18.8 nM
same,selectivity ratio,[8],2.35
same,diameter of the inhibition zone (DIZ),Enterococcus faecalis,inactive
same,IC50,MCF7 [9],14.7 nM
same,Ratio IC50,[10],1.84
same,diameter of the inhibition zone (DIZ),Candida albicans [11],inactive
same,IC50,HepG2 [12],44 nM
COc1ccc(C(=O)OC2(C(=O)Nc3ccc([N+](=O)[O-])cc3)CCCCC2)cc1,selectivity ratio,[1],0.7
same,MIC,Staphylococcus aureus [2],inactive
same,IC50,WI-38,40 nM
same,EC100,WI-38,0.0178 µM
same,diameter of the inhibition zone (DIZ),Staphylococcus aureus [3],inactive
same,diameter of the inhibition zone (DIZ),Pseudomonas aeruginosa,12 mm
same,diameter of the inhibition zone (DIZ),Escherichia coli [4],12 mm
same,MIC,Escherichia coli [5],2570 µM
same,MIC,Candida albicans [6],inactive
same,IC50,NFS-60 [7],38.8 nM
same,selectivity ratio,[8],0.97
same,diameter of the inhibition zone (DIZ),Enterococcus faecalis,inactive
same,IC50,MCF7 [9],41.2 nM
same,Ratio IC50,[10],1.031
same,diameter of the inhibition zone (DIZ),Candida albicans [11],inactive
same,IC50,HepG2 [12],57.1 nM
COc1cccc2c1C(=O)c1c(O)c3c(c(O)c1C2=O)C[C@@](O)(C(=O)CO)C[C@@H]3O[C@H]1C[C@H](N)[C@H](O)[C@H](C)O1 [DOXORUBICIN],Activity,NFS-60 [13],58.34%
same,IC50,WI-38,26.6 nM
same,EC100,WI-38,0.0121 µM
same,Activity,NFS-60 [14],45.39%
same,Activity,MCF7 [15],5.92%
same,Activity,HepG2 [16],25.49%
same,Activity,HepG2 [17],53.61%
same,Activity,HepG2 [18],11.94%
same,Activity,MCF7 [19],18.78%
same,Activity,HepG2 [20],23.91%
same,Activity,NFS-60 [21],23.215%
same,Activity,MCF7 [22],33.974%
same,IC50,NFS-60 [7],13 nM
same,Activity,MCF7 [23],20.445%
same,Activity,HepG2 [24],48.09%
same,Activity,MCF7 [25],60.42%
same,Activity,MCF7 [26],14.88%
same,Activity,HepG2 [27],36.08%
same,Activity,NFS-60 [28],7.27%
same,Activity,NFS-60 [29],34.595%
same,Activity,MCF7 [30],13.53%
same,Activity,NFS-60 [31],12.76%
same,Activity,NFS-60 [32],11.379%
same,Activity,NFS-60 [33],21.62%
same,IC50,HepG2 [12],10 nM
same,Activity,HepG2 [34],10.59%
same,Activity,HepG2 [35],10.54%
same,Activity,MCF7 [36],42.94%
COC1(Nc2ccc([N+](=O)[O-])cc2)C(=O)c2ccccc2C1=O,selectivity ratio,[1],1.49
same,MIC,Staphylococcus aureus [2],inactive
same,IC50,WI-38,53.7 nM
same,EC100,WI-38,0.043 µM
same,diameter of the inhibition zone (DIZ),Staphylococcus aureus [3],inactive
same,diameter of the inhibition zone (DIZ),Pseudomonas aeruginosa,14 mm
same,diameter of the inhibition zone (DIZ),Escherichia coli [4],14 mm
same,MIC,Escherichia coli [5],3280 µM
same,MIC,Candida albicans [6],inactive
same,IC50,NFS-60 [7],32.8 nM
same,selectivity ratio,[8],2.11
same,diameter of the inhibition zone (DIZ),Enterococcus faecalis,inactive
same,IC50,MCF7 [9],25.4 nM
same,Ratio IC50,[10],1.637
same,diameter of the inhibition zone (DIZ),Candida albicans [11],inactive
same,IC50,HepG2 [12],36 nM
